Compounds with a hit are over-represented: about 2.5% of the library has one in this group of screens.
miR122 inh: inhibitors of miR-122 in Huh7 cells. AID 602342. Huh7 miR-122 Renilla luciferase sensor, 48 h; neutral wells = 0, positive control = 100. 340,000 compounds, 0.3% hits. activation (reporter increase), % at 12.5 µM;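 active means mean replicate activation score at least 90 and every replicate individually at or above 90; inconclusive means only one of the two criteria met; inactive means neither criterion met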;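 further: higher luciferase means less miR-122 activity so hits act as miR-122 inhibitors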
E-sel inducer: induces E-selectin expression in human endothelial cells; P16581; HUVEC E-selectin immunofluorescence imaging; normalized: neutral wells 0, TNF-alpha wells 100; activation, % at 7.58 µM; 260,000 compounds, 0.37% hits;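 active means mean E-selectin-positive cell signal at least 10% of the positive control, reached in at least 60% of replicates, without over 20% cell loss; inconclusive means no rule given, readout overlaps actives, possibly toxicity-flagged; inactive means the rest, including those meeting only one limit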
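System: HUVEC, human umbilical vein endothelial cells; quantity: 3,000 cells/well; buffer or medium: EGM-2 medium, gelatin-coated wells; dosing: single-point compound dose; detection: immunofluorescence imaging; evaluation: % PE-positive cells; benchmarks: TNF-alpha, DMSO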
FGF22 binding: binders of recombinant human FGF22 by thermal shift | Q9HCT0 | activity (Tm shift, normalised), % at 9.99 µM | SYPRO orange fluorescence; percent of sucrose octasulfate shift, DMSO zero | 340,000 compounds, 1.5% hits | AID 651658;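 active means mean Tm shift, scaled 0 neutral to 100 positive control, at about 1.3% or above, every replicate too, limit read from the data; inconclusive means no clear call, values can overlap the other calls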
S100A4 MyoIIA: blocks human S100A4 binding to myosin IIA peptide. inhibition, % at 10.7 µM. P26447. AID 652163. 360,000 compounds, 0.14% hits. S100A4/TAMRA-MyoIIA peptide fluorescence polarization;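 active means mean inhibition of at least 70% across replicates, with every replicate also reaching that level; inconclusive means mean inhibition reaches 70% but some replicates fall short; inactive means mean inhibition below 70%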
Target sequence (P26447 whole entry, looked up): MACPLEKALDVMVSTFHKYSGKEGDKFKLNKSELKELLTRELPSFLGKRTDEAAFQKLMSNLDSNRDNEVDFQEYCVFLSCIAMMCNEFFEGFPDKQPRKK
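Material: S100A4 monomer protein / Buffer or medium: 50 mM HEPES pH 7.2, 10 mM CaCl2, 100 mM KCl / Times: 5 min incubation before reading / Benchmarks: neutral control DMSO, positive control TFP / Reagent: labelled myosin peptide probe, 5 nM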
SIRT5 inh: blocks human SIRT5 desuccinylation of peptide; Q9NXA8; Purified SirT5, succinyl-peptide AMC, trypsin-coupled fluorescence; inhibition, % at 15 µM; 330,000 compounds, 1.1% hits; in the data active means inhibition above about 15%; inconclusive means no clear call, values can overlap the other calls
Target sequence (Q9NXA8 whole entry, looked up): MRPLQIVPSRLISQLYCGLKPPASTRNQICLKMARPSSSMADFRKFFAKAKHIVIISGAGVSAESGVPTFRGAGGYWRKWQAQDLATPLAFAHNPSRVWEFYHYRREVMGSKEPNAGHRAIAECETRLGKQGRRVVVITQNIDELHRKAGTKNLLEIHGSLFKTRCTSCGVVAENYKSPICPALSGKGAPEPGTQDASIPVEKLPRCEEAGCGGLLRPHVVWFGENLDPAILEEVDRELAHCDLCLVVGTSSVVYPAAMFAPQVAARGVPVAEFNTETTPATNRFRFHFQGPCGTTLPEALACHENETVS
Numbers without * were called inactive; ? = inconclusive; · = no result shown; ! = not confirmed by another sample; [ ] = another dose, or the depositor's remark.

SMILES	miR122 inh	E-sel inducer	FGF22 binding	S100A4 MyoIIA	SIRT5 inh
c1ccc(Cn2c(NCc3ccccn3)nc3ccccc32)cc1	-1	·	43*	-1	-3
O=C(c1cccnc1Cl)N1CCOCC1	6	-1	44*	-9	1
CCCNC(=O)C[C@@H]1CC[C@@H]2[C@H](COc3ccc(NC(=O)c4ccc(C(F)(F)F)cc4)cc3C(=O)N2C)O1	-10[16.7 µM]	0	0	-2	4
CCOC(=O)c1c(N2C(=O)Nc3ccccc3N2O)n[nH]c1-c1cccc(OC)c1	0	0	43*	2	-1
COCC#Cc1ccc2c(c1)O[C@@H](CN(C)CC1CCOCC1)[C@H](C)CN([C@@H](C)CO)S2(=O)=O	-4[16.7 µM]	0	0	14	-1
Cc1noc(C)c1NC(=O)N(C)C[C@@H]1OCc2ccccc2-c2ccccc2C(=O)N([C@@H](C)CO)C[C@H]1C	·	3	0	8	-6
Cc1ccccc1NC(=O)c1cc([N+](=O)[O-])ccc1NCCN1C(=O)CCC1=O	-3	6	43*	-1	-5
COc1ccc(CN2CC3(C2)CN(Cc2ccc4c(c2)OCO4)[C@H](CO)c2[nH]c4cc(OC)ccc4c23)cc1	·	0	·	·	·
C[C@@H]1CN([C@H](C)CO)C(=O)Cc2cc(NC(=O)Cc3ccccc3)ccc2O[C@@H]1CN(C)Cc1ccc(Oc2ccccc2)cc1	-14[16.7 µM]	-8	0	-7	14
C[C@H](CO)N1C[C@H](C)[C@H](CN(C)C(=O)Nc2ccccc2)Oc2ccc(NS(C)(=O)=O)cc2C1=O	-4[16.7 µM]	74*	0	-3	0
O=C(C=CC(=O)OC1CCCCC1)OC1CCCCC1	-7	0	0	3	·
COc1ccc(-c2csc(NC(=O)c3ccc(OCC(=O)N4CCOCC4)c(OC)c3)n2)cc1OC	·	·	44*	-4	-1
Cc1noc(C)c1NC(=O)N[C@H]1CC[C@H](CCNC(=O)C2CCC2)O[C@H]1CO	·	-1	0	8	4
O=C(C[C@@H]1CC[C@H]2[C@@H](COC[C@@H](O)CN2C(=O)C2CCCC2)O1)NCc1ccncc1	138*[16.7 µM]	0	0	-37	0
O=C(c1cccs1)C1CCCN(Cc2nc(Cc3ccccc3F)no2)C1 (centres undefined)	-9	2	43*	-4	0
C[C@H]1CN([C@@H](C)CO)C(=O)c2cccc(NC(=O)CCCCCC(=O)Nc3ccccc3N)c2O[C@H]1CN(C)C	·	-7	0	-3	-1
COc1ccc(S(=O)(=O)Nc2ccc3c(c2)C(=O)N([C@@H](C)CO)C[C@H](C)[C@@H](CN(C)Cc2ccc(Oc4ccccc4)cc2)O3)cc1	-5[16.7 µM]	0	0	8	25*
C[C@@H]1CN([C@@H](C)CO)C(=O)c2cc(NC(=O)Nc3ccc4c(c3)OCO4)ccc2O[C@@H]1CN(C)CC1CCCCC1	22[16.7 µM]	19	-1	40	9
Cc1cccc(S(=O)(=O)N(C)C[C@H]2OCc3cnnn3CCCC(=O)N([C@H](C)CO)C[C@@H]2C)c1	0	-2	0	14	21*!
O=C(N/N=C/c1ccc(OC(F)F)cc1OC(F)F)c1cccc(S(=O)(=O)N2CCOCC2)c1	·	·	44*	-1	1
C[C@@H]1CN([C@@H](C)CO)C(=O)c2cccc(NC(=O)C3CC3)c2O[C@@H]1CN(C)S(C)(=O)=O	0[16.7 µM]	0	-1	124*	-1
C[C@@H]1CN([C@@H](C)CO)C(=O)Cc2cc(NS(=O)(=O)c3cccs3)ccc2O[C@H]1CN(C)CC1CCCCC1	-8[16.7 µM]	1	0	36	15*
Cc1nnc(NC(=O)c2cc3n(n2)C(C(F)(F)F)CC(C2CC2)N3)s1 (centres undefined)	-1	·	·	·	·
COc1ccc(-c2ccc3c(c2)[C@@H]2[C@@H](CCN2S(=O)(=O)c2ccccc2F)[C@@H](CO)N3)cc1	-8[16.7 µM]	-1	0	·	·
CC(C)CC#Cc1ccc2c(c1)O[C@@H](CN(C)Cc1ccncc1)[C@H](C)CN([C@H](C)CO)S2(=O)=O	1[16.7 µM]	0	-1	-46	9
CC(C)NC(=O)N(C)C[C@@H]1Oc2ccc(NS(=O)(=O)c3cccs3)cc2C(=O)N([C@H](C)CO)C[C@H]1C	1[16.7 µM]	-4	·	·	·
CC(C)(C)N(Cc1ccccc1)C(=O)COC(=O)C1CCN(c2ccc(C(F)(F)F)cn2)CC1	8	·	0	-5	-14
O=C(C[C@H]1C=C[C@@H](NC(=O)CN2CCOCC2)[C@@H](CO)O1)NCCc1ccccc1	·	0	0	6	-3
